# Measurements as given in ChEMBL document CHEMBL3352548, “Small-molecule suppression of β-lactam resistance in multidrug-resistant gram-negative pathogens” (J Med Chem, 2014).
# Experiments:
# [1] = tested on: Acinetobacter baumannii; assay: Antibacterial activity against Acinetobacter baumannii ATCC BAA-1605 assessed as meropenem MIC at 15 uM after 6 hrs in presence of 10% bovine plasma by time kill assay (Rvb meropenem MIC in absence of plasma= 32 ug/ml); assay type: functional; settings: ATCC BAA-1605, 6 h
# In short: (§1)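 Meropenem MIC against A. baumannii BAA-1605 in CAMHB containing 10% bovine plasma, with compound held at fixed 15, 20, 25 or 30 μM. Parallel runs were done in CAMHB without plasma.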
# [2] = tested on: Acinetobacter baumannii; assay: Antibacterial activity against Acinetobacter baumannii ATCC BAA-1605 assessed as complete inhibition of bacterial growth after 16 hrs by microdilution method; assay type: functional; settings: ATCC BAA-1605, 16 h
# In short: (§2)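 MIC of each compound alone was determined first. Antibiotic MICs (imipenem or meropenem for A. baumannii; ceftazidime or meropenem for P. aeruginosa) were then measured with compound at fixed sub-MIC concentrations. Fold reduction is MIC without compound divided by MIC with compound.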
# [3] = tested on: Pseudomonas aeruginosa; assay: Antibacterial activity against Pseudomonas aeruginosa PA53 assessed as complete inhibition of bacterial growth after 16 hrs by microdilution method; assay type: functional; settings: PA53, 16 h; in short: as §2
# [4] = tested on: Pseudomonas aeruginosa; assay: Antibacterial activity against Pseudomonas aeruginosa PA53 assessed as fold reduction in ceftazidime MIC at 60 uM after 16 hrs by microdilution method; assay type: functional; in short: as §2
# [5] = tested on: Acinetobacter baumannii; assay: Antibacterial activity against Acinetobacter baumannii ATCC BAA-1605 assessed as reduction in CFU at 15 uM after 6 hrs by time kill assay in presence of 1 ug/ml meropenem; assay type: functional
# In short: (§3)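 Time-kill: cultures were grown at 37 °C with shaking with compound (15 μM for BAA-1605, 60 μM for PA53), meropenem (1–32 μg/mL for BAA-1605, 1–64 μg/mL for PA53), or both. Samples taken at 2, 4, 6, 8 and 24 h were serially diluted in CAMHB, plated on nutrient agar, incubated overnight at 37 °C, and colonies counted.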
# [6] = Cytotoxicity against human HaCaT cells after 12 to 18 hrs by MTT assay; assay type: cell-based; settings: read-out: TCID50
# In short: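 HaCaT keratinocytes were grown in 10% FBS–DMEM with penicillin/streptomycin, seeded at 8 × 10^4 cells/mL and grown overnight to 90% confluence. Serial dilutions (2.5 mM to 1.22 μM, duplicate) were applied overnight. MTT was added for 4 h in the dark, then SDS/HCl solubilizer for 12–18 h. Absorbance was read at 550 nm against a 670 nm reference.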
# [7] = tested on: Acinetobacter baumannii; assay: Antibacterial activity against Acinetobacter baumannii ATCC BAA-1605 assessed as reduction in CFU at 15 uM after 6 hrs by time kill assay in presence of 4 ug/ml meropenem; assay type: functional; in short: as §3
# [8] = tested on: Acinetobacter baumannii; assay: Antibacterial activity against Acinetobacter baumannii ATCC BAA-1605 assessed as cell death at 15 uM after 16 hrs by checkerboard assay in presence of 10% bovine plasma; assay type: functional; settings: ATCC BAA-1605, Plasma
# In short: (§4)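 A. baumannii BAA-1605 MIC of compound alone, measured in cation-adjusted Mueller–Hinton broth (CAMHB) supplemented with 10% or 50% bovine plasma.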
# [9] = tested on: Acinetobacter baumannii; assay: Antibacterial activity against Acinetobacter baumannii ATCC BAA-1605 assessed as reduction in CFU at 15 uM after 6 hrs by time kill assay; assay type: functional; in short: as §3
# [10] = tested on: Pseudomonas aeruginosa; assay: Antibacterial activity against Pseudomonas aeruginosa PA53 assessed as reduction in CFU at 60 uM after 6 hrs by time kill assay in presence of 1 ug/ml meropenem; assay type: functional; in short: as §3
# [11] = tested on: Acinetobacter baumannii; assay: Antibacterial activity against Acinetobacter baumannii ATCC BAA-1605 assessed as meropenem MIC at 20 uM after 6 hrs in presence of 10% bovine plasma by time kill assay (Rvb meropenem MIC in absence of plasma= 4 ug/ml); assay type: functional; settings: ATCC BAA-1605, 6 h; in short: as §1
# [12] = tested on: Acinetobacter baumannii; assay: Antibacterial activity against Acinetobacter baumannii ATCC BAA-1605 assessed as meropenem MIC at 25 uM after 6 hrs in presence of 10% bovine plasma by time kill assay (Rvb meropenem MIC in absence of plasma= 2 ug/ml); assay type: functional; settings: ATCC BAA-1605, 6 h; in short: as §1
# [13] = tested on: Acinetobacter baumannii; assay: Antibacterial activity against Acinetobacter baumannii ATCC BAA-1605 assessed as fold reduction in meropenem MIC at 15 uM after 16 hrs by microdilution method; assay type: functional; in short: as §2
# [14] = tested on: Acinetobacter baumannii; assay: Antibacterial activity against Acinetobacter baumannii ATCC BAA-1605 assessed as cell death at 15 uM after 16 hrs by checkerboard assay in presence of meropenem; assay type: functional
# In short: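 Checkerboard in CAMHB with BAA-1605 at 5 × 10^5 CFU/mL. Compound and meropenem were each serially two-fold diluted along perpendicular axes, with one […] row and column giving each agent's MIC alone. ΣFIC = (combination MIC/MIC alone) for compound plus the same for antibiotic. ≤0.5 was taken as synergy, 0.5–2 as indifference, ≥2 as antagonism.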
# [15] = tested on: Pseudomonas aeruginosa; assay: Antibacterial activity against Pseudomonas aeruginosa PA53 assessed as fold reduction in meropenem MIC at 60 uM after 16 hrs by microdilution method; assay type: functional; in short: as §2
# [16] = Hemolytic activity in sheep red blood cells up to 400 uM by UV spectrophotometry; assay type: ADME, cell-based, Ovis aries; settings: erythrocyte
# In short: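 Mechanically defibrinated sheep blood cells were washed three times by centrifugation in PBS and diluted 10-fold. Compound in PBS was added and samples shaken at 200 rpm for 1 h at 37 °C. Supernatant was diluted 40-fold in water and read at 540 nm. PBS served as zero-lysis control and 1% Triton X as 100% lysis control.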
# [17] = tested on: Acinetobacter baumannii; assay: Antibacterial activity against Acinetobacter baumannii ATCC BAA-1605 assessed as fold reduction in imipenem MIC at 15 uM after 16 hrs by microdilution method; assay type: functional; in short: as §2
# [18] = tested on: Acinetobacter baumannii; assay: Antibacterial activity against Acinetobacter baumannii ATCC BAA-1605 assessed as meropenem MIC at 30 uM after 6 hrs in presence of 10% bovine plasma by time kill assay (Rvb meropenem MIC in absence of plasma= 0.5 ug/ml); assay type: functional; settings: ATCC BAA-1605, 6 h; in short: as §1
# [19] = tested on: Acinetobacter baumannii; assay: Antibacterial activity against Acinetobacter baumannii ATCC BAA-1605 assessed as cell death at 15 uM after 16 hrs by checkerboard assay in presence of 50% bovine plasma; assay type: functional; settings: ATCC BAA-1605, Plasma; in short: as §4
# [20] = tested on: Pseudomonas aeruginosa; assay: Antibacterial activity against Pseudomonas aeruginosa PA53 assessed as reduction in CFU at 60 uM after 6 hrs by time kill assay; assay type: functional; in short: as §3
# [21] = tested on: Pseudomonas aeruginosa; assay: Antibacterial activity against Pseudomonas aeruginosa PA53 assessed as reduction in CFU at 60 uM after 6 hrs by time kill assay in presence of 4 ug/ml meropenem; assay type: functional; in short: as §3
structure (smiles),measurement,setting,value
Cl.Nc1nc(-c2ccc(NC(=O)c3cc(Cl)cc(Cl)c3)cc2)c[nH]1,MIC,[1],32 µg/mL
same,MIC,[2],50 µM
same,MIC,[3],> 200 µM
same,fold change (FC),[4],16
same,fold change (FC),[5],4
same,CC50,[6],387 µM
same,fold change (FC),[7],4
same,MIC,[8],50 µM
same,fold change (FC),[9],2.53
same,fold change (FC),[10],3.2
same,MIC,[11],16 µg/mL
same,MIC,[12],8 µg/mL
same,fold change (FC),[13],8
same,fractional inhibitory concentration index (FICI),[14],0.375
same,fold change (FC),[15],8
same,Activity,[16],Non-toxic
same,fold change (FC),[17],8
same,MIC,[18],0.5 µg/mL
same,MIC,[19],200 µM
same,fold change (FC),[20],2.49
same,fold change (FC),[21],3.2
